Measurements taken from ChEMBL document CHEMBL1147676, “Synthesis and antitumor characterization of pyrazolic analogues of the marine pyrroloquinoline alkaloids: wakayin and tsitsikammamines” (J Med Chem, 2006).

Experiments:
[1] = system: HCT-15; assay: Antiproliferative activity against human HCT15 cell line; type: functional, cell-based
Outline: (§1)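 Cells grown in RPMI with 10% heat-inactivated FCS, no antibiotics, 37 °C, 5% CO2, and checked mycoplasma-free. Seeded at 2000 cells/well (HCT15, PC3, CT26, Renca) or 1000 cells/well (HT29). After 24 h, exposed for 72 h to nine concentrations from 1 nM to 10 μM in phenol-red-free medium, 0.1% DMSO final. Read by XTT/PMS reduction (4 h, 492 nm), four wells per concentration. IC50 from a four-parameter logistic fit of growth as % of DMSO control.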

[2] = system: HT-29; assay: Antiproliferative activity against human HT29 cell line; type: functional, cell-based; outline: as §1
[3] = system: CT26; assay: Antiproliferative activity against mouse CT26 cell line; type: functional, cell-based; outline: as §1
[4] = system: PC-3; assay: Antiproliferative activity against human PC3 cell line; type: functional, cell-based; outline: as §1
[5] = biological target: T1, DNA topoisomerase 1 (Homo sapiens) (UniProt P11387); assay: Inhibition of topoisomerase 1 DNA cleavage activity
T1 sequence (whole entry): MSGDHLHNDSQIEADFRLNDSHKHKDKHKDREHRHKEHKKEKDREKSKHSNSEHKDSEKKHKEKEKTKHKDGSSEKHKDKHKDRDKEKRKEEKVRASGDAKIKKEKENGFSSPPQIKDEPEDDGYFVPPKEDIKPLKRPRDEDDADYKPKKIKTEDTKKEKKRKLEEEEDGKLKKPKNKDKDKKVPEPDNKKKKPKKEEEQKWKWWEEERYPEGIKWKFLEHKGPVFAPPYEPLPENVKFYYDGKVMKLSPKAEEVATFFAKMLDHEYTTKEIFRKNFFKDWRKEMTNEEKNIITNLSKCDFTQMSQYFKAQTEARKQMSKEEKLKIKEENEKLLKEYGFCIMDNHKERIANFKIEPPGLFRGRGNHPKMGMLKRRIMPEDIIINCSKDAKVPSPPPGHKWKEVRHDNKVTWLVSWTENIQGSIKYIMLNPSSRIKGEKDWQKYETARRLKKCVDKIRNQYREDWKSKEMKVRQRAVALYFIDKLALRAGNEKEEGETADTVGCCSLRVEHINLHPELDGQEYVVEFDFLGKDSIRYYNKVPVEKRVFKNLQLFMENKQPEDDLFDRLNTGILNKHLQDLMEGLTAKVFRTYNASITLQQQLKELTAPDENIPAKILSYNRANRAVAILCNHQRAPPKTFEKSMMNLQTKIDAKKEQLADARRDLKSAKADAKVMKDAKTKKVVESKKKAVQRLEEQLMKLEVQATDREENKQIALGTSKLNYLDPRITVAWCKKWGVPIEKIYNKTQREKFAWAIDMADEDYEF
Outline: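 Human topoisomerase I (2 units) incubated with 0.25 μg DNA I for 30 min at 37 °C with or without compound. Stopped with 1% SDS, proteinase K (50 μg/mL, 15 min, 37 °C), extracted twice with CIA, and run on 1% agarose (3.5 h, 75 V). Gel stained afterwards with ethidium bromide. Active concentration is the lowest giving complete inhibition, i.e. no relaxed or linear DNA.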

[6] = system: Renca; assay: Antiproliferative activity against mouse Renca cell line; type: functional, cell-based; outline: as §1
[7] = system: Renca; assay: Antiproliferative activity against mouse Renca cell line at 10 uM; type: functional
Outline: (§2)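 Growth inhibition at the top 10 μM concentration of a 72 h XTT/PMS proliferation assay (4 h stain, 492 nm, four wells), expressed against 0.1% DMSO control. Cells were in phenol-red-free RPMI with 10% FCS, seeded at 2000 cells/well (HCT15, PC3, CT26, Renca) or 1000 cells/well (HT29), and dosed 24 h after seeding.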

[8] = system: HT-29; assay: Antiproliferative activity against human HT29 cell line at 10 uM; type: functional; outline: as §2
[9] = system: HCT-15; assay: Antiproliferative activity against human HCT15 cell line at 10 uM; type: functional; outline: as §2
[10] = system: PC-3; assay: Antiproliferative activity against human PC3 cell line at 10 uM; type: functional; outline: as §2
[11] = system: CT26; assay: Antiproliferative activity against mouse CT26 cell line at 10 uM; type: functional; outline: as §2
[12] = biological target: DNA topoisomerase II (Homo sapiens) (UniProt P11388+Q02880); assay: Inhibition of topoisomerase 2 DNA cleavage activity; type: protein assay
Outline: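 Human topoisomerase II (4 units) incubated with 0.25 μg pRYG DNA and 0.5 mM ATP (final) for 30 min at 37 °C. Stopped with 1% SDS, proteinase K (50 μg/mL, 15 min), CIA extraction, and 1% agarose gel at 75 V for 3.5 h, then post-stained with 0.5 μg/mL ethidium bromide. Reported value is the lowest concentration abolishing relaxed or linear DNA.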

SMILES	IC50 [1]	IC50 [2]	IC50 [3]	IC50 [4]	Inhibition [5]	IC50 [6]	inhibition at 10 µM [7]	inhibition at 10 µM [8]	inhibition at 10 µM [9]	inhibition at 10 µM [10]	inhibition at 10 µM [11]	Inhibition [12]
Cc1ccc(S(=O)(=O)n2cc3c4c2C(=O)c2c(cnn2C)C4=NCC3)cc1	6.5 µM	3100 nM	5.3 µM	4.9 µM	300 µM	140 nM						
Cc1ccc(S(=O)(=O)n2cc3c4c2C(=O)c2cn[nH]c2C4=NCC3)cc1					300 µM		0%	0%	0%	0%	0%	> 300 µM
Cc1ccc(S(=O)(=O)n2cc3c4c2C(=O)c2c(-c5ccccc5)n[nH]c2C4=NCC3)cc1					100 µM		0%	0%	0%	0%	0%	> 100 µM
Cn1ncc2c1C1=NCCc3c[nH]c(c31)C2=O		3600 nM	7 µM		> 100 µM	6300 nM			0%	0%		100 µM
CC[C@@]1(O)C(=O)OCc2c1cc1n(c2=O)Cc2cc3ccccc3nc2-1 [CAMPTOTHECIN]	0.018 µM	30 nM	0.034 µM	0.052 µM		304 nM						
O=C1c2n[nH]c(-c3ccc(O)cc3)c2C2=NCCc3c[nH]c1c32					> 100 µM		0%	0%	0%	0%	0%	100 µM
O=C1c2c[nH]nc2C2=NCCc3c[nH]c1c32					> 100 µM		0%	45%	25%	0%	0%	100 µM
Cc1ccc(S(=O)(=O)n2cc3c4c2C(=O)c2cnn(C)c2C4=NCC3)cc1	5 µM	1900 nM	4.9 µM	5.8 µM	> 100 µM	4600 nM						> 100 µM
Cc1ccc(S(=O)(=O)n2cc3c4c2C(=O)c2[nH]nc(-c5ccc(O)cc5)c2C4=NCC3)cc1					30 µM		0%	23%	0%	0%	0%	> 100 µM
Cc1ccc(S(=O)(=O)n2cc3c4c2C(=O)c2[nH]nc(-c5ccccc5)c2C4=NCC3)cc1					300 µM		0%	0%	0%	0%	0%	
COc1cc([C@@H]2c3cc4c(cc3[C@@H](O[C@@H]3O[C@@H]5CO[C@@H](C)O[C@H]5[C@H](O)[C@H]3O)[C@H]3COC(=O)[C@H]23)OCO4)cc(OC)c1O [ETOPOSIDE]	4.5 µM	6600 nM	0.2 µM	7.8 µM		2900 nM						100 µM
O=C1c2[nH]cc3c2C(=NCC3)c2n[nH]c(-c3ccc(O)cc3)c21					300 µM		0%	0%	0%	0%	0%	> 300 µM
O=C1c2[nH]cc3c2C(=NCC3)c2[nH]nc(-c3ccccc3)c21	2.7 µM				> 100 µM		0%	47%		0%	0%	> 100 µM
Cc1ccc(S(=O)(=O)n2cc3c4c2C(=O)c2n[nH]cc2C4=NCC3)cc1					100 µM		0%	0%	0%	0%	0%	> 100 µM
Cc1ccc(S(=O)(=O)n2cc3c4c2C(=O)c2c(n[nH]c2C2(O)C(=O)N(C)c5ccccc52)C4=NCC3)cc1 (configuration not stated)	1.6 µM	2900 nM	2.9 µM	5.2 µM	> 100 µM	1900 nM						
Cn1ncc2c1C(=O)c1[nH]cc3c1C2=NCC3					> 100 µM		6%	4%	0%	0%	7%	> 100 µM
Cc1ccc(S(=O)(=O)n2cc3c4c2C(=O)c2c(-c5ccc(O)cc5)n[nH]c2C4=NCC3)cc1					10 µM		0%	41%	0%	0%	0%	100 µM
O=C1c2[nH]cc3c2C(=NCC3)c2c(-c3ccccc3)n[nH]c21					100 µM		0%	0%	0%	0%	0%	> 100 µM
O=C1c2[nH]ncc2C2=NCCc3c[nH]c1c32					> 100 µM		0%	0%	0%	0%	0%	100 µM
